ChEMBL document CHEMBL4402562, “Discovery of Novel Peptidomimetic Boronate ClpP Inhibitors with Noncanonical Enzyme Mechanism as Potent Virulence Blockers in Vitro and in Vivo” (J Med Chem, 2020)
Calls of active or inactive are those of the source. The calls are words filed in the database; no cut-off is given here.

Key:
[1] = molecular target: T1, ATP-dependent Clp protease proteolytic subunit (Staphylococcus aureus (strain NCTC 8325)) (UniProt Q2G036); test: Inhibition of N-terminal His6-sumo-tagged full length Staphylococcus aureus ClpP expressed in Escherichia coli […] assessed as enzyme activity recovery level at 20-fold molar excess pre-incubated for 10 mins before Suc-LY-AMC addition and measured after 1 hr followed by dialysis up to 72 hrs by fluorescence based assay relative to control; parameters: scale not given: the % may be the effect or the level left
T1 sequence (whole entry): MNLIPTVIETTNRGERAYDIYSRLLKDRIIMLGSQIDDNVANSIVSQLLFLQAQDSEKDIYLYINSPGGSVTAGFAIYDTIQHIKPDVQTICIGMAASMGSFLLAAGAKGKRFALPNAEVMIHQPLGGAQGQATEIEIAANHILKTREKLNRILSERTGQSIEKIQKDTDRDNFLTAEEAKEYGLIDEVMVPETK
How it was run: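 ClpP (1 μM, 100 mM Hepes pH 7.0, 100 mM NaCl) incubated 1 h at RT with 20-fold molar excess inhibitor or DMSO. Dialyzed at 4 °C, buffer changed after 6 h and then every 24 h. Aliquots assayed for peptidase activity with Suc-LY-AMC. Thrice, single sample.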

[2] = molecular target: T1, ATP-dependent Clp protease proteolytic subunit (Staphylococcus aureus (strain NCTC 8325)); test: (§1) Inhibition of N-terminal His6-sumo-tagged full length Staphylococcus aureus ClpP expressed in Escherichia coli […] pre-incubated for 10 mins before Suc-LY-AMC addition and measured after 1 hr by fluorescence based assay
How it was run: (§2)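 SaClpP (1 μM monomer) in 100 mM Hepes pH 7.0, 100 mM NaCl. Preincubated 10 min at RT with inhibitor, two-fold dilutions over 8 steps from 100 μM. Suc-LY-AMC at 200 μM, 380/440 nm recorded for 1 h at 37 °C, slopes normalized to DMSO. For kinact/Ki, inhibitor premixed with substrate and reaction started by enzyme, fitted by least squares. Thrice, triplicate wells.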

[3] = molecular target: T2, ATP-dependent Clp protease proteolytic subunit (Staphylococcus aureus (strain NCTC 8325), UniProt Q2G036); test: as §1; how it was run: as §2
T2 sequence (Q2G036 whole entry): T1 sequence (whole entry)

[4] = molecular target: T1, ATP-dependent Clp protease proteolytic subunit (Staphylococcus aureus (strain NCTC 8325)); test: Inhibition of N-terminal His6-sumo-tagged full length Staphylococcus aureus ClpP expressed in Escherichia coli […] (DE3) assessed as Kinact/Ki ratio […] and measured after 1 hr by fluorescence based assay
[5] = molecular target: T1, ATP-dependent Clp protease proteolytic subunit (Staphylococcus aureus (strain NCTC 8325)); test: Binding affinity to N-terminal His6-sumo-tagged full length Staphylococcus aureus ClpP expressed in Escherichia coli […] assessed as change in melting temperature at 100 uM by differential scanning calorimetry analysis
How it was run: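 DSC: SaClpP at 0.5 mg/mL (25 μM) incubated at RT with 100 μM inhibitor in assay buffer. Scanned at 1 °C/min over 30–90 °C, with a buffer-buffer scan subtracted. Tm taken as the thermogram peak maximum. Run once, single sample.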

[6] = molecular target: T2, ATP-dependent Clp protease proteolytic subunit; test: Inhibition of ClpP in methicillin-resistant Staphylococcus aureus ATCC 33591 assessed as reduction in bacteria-induced hemolysis of sheep erythrocytes by measuring hemoglobin release incubated for 15 mins
[7] = Induction of hemolysis in sheep erythrocytes by measuring hemoglobin release incubated for 15 mins; type: cell-based, Ovis aries, Erythrocyte
How it was run: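 Serially diluted compound mixed directly with 2% sheep erythrocytes in 10 mM Tris pH 7.4, 0.9% NaCl. Buffer served as negative and water as positive control. After 1,500 rpm, 15 min spin, released hemoglobin read at 545 nm. Three experiments, triplicate tubes.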

[8] = Cytotoxicity in human HeLa cells assessed as reduction in cell viability incubated for 24 hrs by MTT assay; type: cell-based
How it was run: (§3)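 MTT assay. HeLa (3×10^3 cells) or HepG2 (4×10^3 cells) seeded in DMEM and grown 24 h, then given compound for a further 24 h. Absorbance read at 570 nm against DMSO wells. GI50 from dose-response fit; three experiments, triplicate wells.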

Staphylococcus aureus [9] = test: Inhibition of Staphylococcus aureus ClpXP expressed in Escherichia coli […] at 1 to 100 uM using FITC-casein substrate in presence of ATP-regenerating system incubated for 50 mins by fluorescence based assay
How it was run: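 3.6 μM SaClpP with 3 μM SaClpX in 25 mM Hepes pH 7.5, 20 mM MgCl2, 30 mM KCl, 0.03% Tween 20, 10% glycerol, 2 mM DTT. ATP regeneration: 4 mM ATP, 20 U/mL creatine kinase, 16 mM creatine phosphate. FITC-casein 0.048 mg/mL, 494/521 nm for 50 min; slope 300–1200 s vs DMSO. Thrice, triplicate wells.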

[10] = Cytotoxicity in human HepG2 cells assessed as reduction in cell viability incubated for 24 hrs by MTT assay; type: cell-based; how it was run: as §3
[11] = Inhibition of Pseudomonas aeruginosa ClpP1 expressed in Escherichia coli […] pre-incubated for 10 mins before Suc-LY- AMC addition and measured after 1 hr by fluorescence based assay relative to control
How it was run: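 PaClpP1 (0.5 μM monomer) in 25 mM Tris-Cl pH 7.5, 150 mM NaCl. Preincubated 10 min at RT with inhibitor, two-fold dilutions over 8 steps from 50 μM. Then 50 μM Suc-LY-AMC, 380/440 nm for 1 h at 37 °C, slopes normalized to DMSO. Thrice, triplicate wells.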

[12] = molecular target: 20S proteasome (Homo sapiens) (UniProt P49721+P20618+P28074+P28062+P28065+P28072+P25786+P25787+P25788+P25789+P28066+P60900+O14818+Q8TAA3+P40306+A5LHX3+P49720+P28070+Q99436); test: Inhibition of 20S proteasome (unknown origin) pre-incubated before Suc-LLVY-AM addition and measured after 1 hr by fluorescence based assay; type: protein-complex assay
[13] = Inhibition of human ClpP (57 to 277 residues) expressed in Escherichia coli […] pre-incubated for 10 mins before Ac-WLA-AMC addition and measured after 1 hr by fluorescence based assay relative to control
How it was run: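 hClpP (3.5 μM monomer) in 25 mM Tris-HCl pH 8.0, 100 mM KCl. Preincubated 10 min at RT with inhibitor, two-fold dilutions over 8 steps from 100 μM. Then 100 μM Ac-WLA-AMC, 380/440 nm for 1 h at 37 °C, slopes normalized to DMSO. Thrice, triplicate wells.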

[14] = Inhibition of AlgW (unknown origin) up to 100 uM pre-incubated for 10 mins before Abz-T-V-A-W-pNA addition and measured after 1 hr by fluorescence based assay
[15] = molecular target: Coagulation factor X (Homo sapiens) (UniProt P00742); test: Inhibition of human F10a up to 100 uM pre-incubated for 10 mins before Pefachrome Fxa addition and measured after […] based assay
Staphylococcus aureus [16] = test: Growth inhibition of methicillin-resistant Staphylococcus aureus ATCC 33591 up to 64 uM incubated for 18 hrs by broth microdilution method; type: functional, organism-based
How it was run: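 MRSA ATCC 33591 at ~5×10⁵ CFU/mL in MHB with graded compound concentrations vs DMSO; OD600 growth curves over 18 h; three experiments, triplicate wells. MIC by CLSI broth microdilution in CAMHB, 0.5-256 µg/mL, 18 h at 37 °C, lowest concentration with no visible growth.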

Chain of Coagulation factor X (Homo sapiens) (P00742 41-179 limits assumed): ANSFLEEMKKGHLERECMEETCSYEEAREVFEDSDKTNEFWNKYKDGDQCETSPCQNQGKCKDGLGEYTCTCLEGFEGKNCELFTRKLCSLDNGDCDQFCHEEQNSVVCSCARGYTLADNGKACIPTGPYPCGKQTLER
Chain of Coagulation factor X (Homo sapiens) (P00742 235-488 limits assumed): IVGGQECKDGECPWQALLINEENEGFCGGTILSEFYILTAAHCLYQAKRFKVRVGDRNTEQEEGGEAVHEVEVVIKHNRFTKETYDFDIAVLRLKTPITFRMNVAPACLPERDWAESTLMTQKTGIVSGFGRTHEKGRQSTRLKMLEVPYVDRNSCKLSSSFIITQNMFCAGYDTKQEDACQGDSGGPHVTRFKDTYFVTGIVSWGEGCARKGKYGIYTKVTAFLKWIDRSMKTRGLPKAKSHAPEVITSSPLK

Row | Compound | Activity [1] [%] | inhibition [2] | IC50 [3] [µM] | Ratio [4] [×10² /s.M] | ΔTm [5] [°C] | EC50 [6] [µM] | HC50 at 0.25 h [7] [µM] | GI50 at 24 h [8] [µM] | inhibition (Staphylococcus aureus [9]) | GI50 at 24 h [10] [µM] | IC50 [11] [µM] | inhibition [12] | IC50 [13] [µM] | inhibition [14] | inhibition [15] | growth inhibition (GI) (Staphylococcus aureus [16])
1 | CC(C)C[C@H](NC(=O)[C@H](Cc1ccccc1)NC(=O)c1cnccn1)B(O)O [BORTEZOMIB] | 100 | Dose-dependent effect | 5.3 | 2.2 | 29.5 to 42.2 | 23.5 | > 500 | 168 | inactive | 101 |  |  |  |  |  | 
2 | CC(C)Cc1ccc(C(C)C(=O)N[C@@H](Cc2ccc(O)cc2)C(=O)N[C@@H](CC(C)C)B(O)O)cc1 (stereo partly drawn) | 100 | Dose-dependent effect | 1.4 | 7.2 | 29.5 to 42.2 | 9.6 | > 500 | 83 |  | 117 | 3 to 25 | Active | 3 to 25 | inactive | inactive | 
3 | COc1ccc(C(=O)N[C@@H](Cc2ccccc2)C(=O)N[C@@H](CC(C)C)B(O)O)c(C)c1 | 100 | Dose-dependent effect | 1.5 | 9.1 | 29.5 to 42.2 | 14.8 | > 500 | > 200 |  | > 200 |  |  |  |  |  | 
4 | CC(C)Cc1ccc(C(C)C(=O)N[C@@H](Cc2c[nH]c3ccccc23)C(=O)N[C@@H](CC(C)C)B(O)O)cc1 (stereo partly drawn) | 100 | Dose-dependent effect | 1.9 | 8 | 29.5 to 42.2 | 2.6 | > 500 | 71.2 |  | 54.8 |  |  |  |  |  | inactive
